Measurements reported in ChEMBL document CHEMBL1122747, “Potential antitumor agents. 42. Structure-activity relationships for acridine-substituted dimethyl phosphoramidate derivatives of 9-anilinoacridine” (J Med Chem, 1984).
pIC50: −log10 of the molar value.

Tests used:
[1] = Lipophilicity (Rm) (liquid chromatography); type: physicochemical
Outline: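 Rm is measured for drug cations at pH 2 by liquid-liquid chromatography on a cellulose support.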

[2] = Binding affinity towards poly[d(A-T)] (fluorometric method); type: ADME
Outline: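 Log R for binding to poly[d(A-T)] measured fluorometrically, corrected for quenching.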

L1210 = assay: In vitro test for 50% reduction of cell number (of control) after 70 hr incubation with cultures of murine L1210 leukemia cells; type: functional; settings: Mus musculus, L1210, 70 h; read-out: ID50 (the source's name)
P388 [3] = assay: Dose of drug needed to provide a percentage increase in life span of tumor-bearing mice in vivo of […]% compared to untreated controls after inoculation of 10e6 P388 leukemia cells; h=ILS of >50% could not be obtained at any dose level; type: functional, organism-based; settings: Mus musculus
P388 [4] = assay: Tumor cell selectivity (ILSmax values) was evaluated in vivo for the percentage increase in life span of treated animals over that of P388 tumor bearing untreated control animals; h=ILS of >20% could not be obtained at any dose level; type: functional, organism-based; settings: Mus musculus
Outline: (§1)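 F1 (DBA/2J × C57BlJ) mice, 19-21 g, either sex, inoculated with 10^6 P388 leukemia cells on day 0. Drug given ip in 0.1 mL 30% aqueous ethanol on days 1, 5 and 9, as a solution or, at highest doses, as a sonicated suspension. Doses stepped down from a toxic level at 0.67-fold intervals. Groups of six mice; ILS relative to 20-30 controls. OD is the highest nonacutely toxic daily dose.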

P388 [5] = assay: In vivo inhibition of P388 in mice for optimal (highest nonacutely toxic) dose (OD); type: functional, Mus musculus; outline: as §1
P388 [6] = assay: Tumor cell selectivity (ILSmax values) was evaluated in vivo for the percentage increase in life span of treated animals over that of P388 tumor bearing untreated control animals; h=ILS of >50% could not be obtained at any dose level; type: functional, organism-based; settings: Mus musculus; outline: as §1
P388 [7] = assay: In vivo tumor cell selectivity (ILSmax values)for percentage increase in life span of treated animals over that of P388 tumor bearing untreated control animals; type: functional, Mus musculus

Structure (SMILES) | Rm [1] | Log K [2] | pIC50 (L1210) | D50 (P388 [3]) | Activity (P388 [4]) | OD (P388 [5]) | Activity (P388 [6]) | Activity (P388 [7])
COc1ccc2nc3ccccc3c(Nc3ccc(NS(C)(=O)=O)cc3)c2c1 | -0.04 | 6 | 5.60 | ILS not obtained | ILS not obtained | 150 mg/kg/day | – | –
CS(=O)(=O)Nc1ccc(Nc2c3ccccc3nc3ccc(Cl)cc23)cc1 | 0.15 | 5.62 | 5.42 | ILS not obtained | – | 150 mg/kg/day | ILS not obtained | –
COc1ccc2nc3ccccc3c(Nc3ccc(NP(=O)(OC)OC)cc3)c2c1 | 0.29 | 6.25 | 6.04 | ILS not obtained | – | 45 mg/kg/day | – | 38%
Cc1ccc2nc3ccccc3c(Nc3ccc(NS(C)(=O)=O)cc3)c2c1 | 0.14 | 5.7 | 6.17 | ILS not obtained | – | 100 mg/kg/day | – | 39%
COP(=O)(Nc1ccc(Nc2c3ccccc3nc3cc([N+](=O)[O-])ccc23)cc1)OC | 0.14 | 6.73 | 7.13 | ILS not obtained | – | 8.9 mg/kg/day | – | 22%
CS(=O)(=O)Nc1ccc(Nc2c3ccccc3nc3cc([N+](=O)[O-])ccc23)cc1 | -0.18 | 6.51 | 7.05 | ILS not obtained | – | 8.9 mg/kg/day | – | 43%
CS(=O)(=O)Nc1ccc(Nc2c3ccccc3nc3cc(Br)ccc23)cc1 | 0.16 | 6.93 | 7.80 | ILS not obtained | – | 100 mg/kg/day | – | 33%
COc1cc(NP(=O)(OC)OC)ccc1Nc1c2ccccc2nc2ccc(C)cc12 | 0.55 | 5.28 | 6.01 | ILS not obtained | – | 30 mg/kg/day | – | 25%
COP(=O)(Nc1ccc(Nc2c3ccccc3nc3ccc(C)cc23)cc1)OC | 0.43 | 6.09 | 6.54 | ILS not obtained | – | 20 mg/kg/day | – | 36%
COP(=O)(Nc1ccc(Nc2c3ccccc3nc3ccc(Cl)cc23)cc1)OC | 0.37 | 6.17 | 6.05 | ILS not obtained | – | 100 mg/kg/day | ILS not obtained | –
CS(=O)(=O)Nc1ccc(Nc2c3ccccc3nc3cc(S(C)(=O)=O)ccc23)cc1 | -0.2 | 5.3 | < 5.66 | ILS not obtained | – | 150 mg/kg/day | ILS not obtained | –
